According to ChEMBL document CHEMBL4406830, “Galloyl esters of trans-stilbenes are inhibitors of FASN with anticancer activity on non-small cell lung cancer cells” (Eur J Med Chem, 2019):
In brackets after ≈: the same amount, converted by molar mass. Activity calls are given as the source filed them. The calls are words filed in the database; no cut-off is given here.

How the values were obtained:
[1] = system: NCI-H1703; assay: Antiproliferative activity against human NCI-H1703 cells expressing FASN assessed as growth inhibition at 25 uM after 72 hrs by MTS assay relative to control; type: functional; details: NCI-H1703, 72 h
Outline: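 H1703 cells were treated with a single 25 µM concentration for 72 h. Viability was measured by MTS at 490 nm, with 0.1% DMSO and media-only correction, relative to untreated control. Mean ± SD of n = 3 independent determinations, unpaired t test against control.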

[2] = system: NCI-H1703; assay: Antiproliferative activity against human NCI-H1703 cells expressing FASN assessed as reduction in cell viability after 72 hrs by MTS assay; type: functional, cell-based; details: NCI-H1703, 72 h
Outline: (§1)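 ATCC-sourced cells. H1299, H1650, H1703 and PC-9 were grown in RPMI 1640 with 10% FBS. A549 was grown in high-glucose DMEM with 10% FBS and 1 mM pyruvate. SAEC was grown in BEGM. Cells were seeded at 3 × 10^3 per well (H1650 3.5 × 10^3) and left to attach overnight. Serial dilutions from DMSO stocks were added, 0.1% DMSO final, for 72 h at 37 °C, 5% CO2. Medium was replaced, MTS added, and A490 read after 2 h. IC50 was taken from % viability versus log concentration, 3 experiments.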

[3] = system: NCI-H1299; assay: Antiproliferative activity against human NCI-H1299 cells expressing FASN assessed as reduction in cell viability after 72 hrs by MTS assay; type: functional, cell-based; details: NCI-H1299, 72 h; outline: as §1
[4] = Selectivity index, ratio of IC50 for human SAE cells lacking FASN expression to IC50 for human NCI-H1299 cells expressing FASN expression
Outline: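 Index is the SAEC IC50 divided by the IC50 in the FASN-expressing NSCLC line. IC50s came from MTS viability after 72 h exposure at 37 °C, 5% CO2, DMSO 0.1% v/v. Absorbance was read at 490 nm after 2 h. The fit was % viability against log concentration, with 4 technical repeats and 3 independent experiments. NSCLC lines were grown in RPMI/10% FBS; SAEC in BEGM.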

[5] = system: NCI-H1650; assay: Antiproliferative activity against human NCI-H1650 cells expressing FASN assessed as reduction in cell viability after 72 hrs by MTS assay; type: functional, cell-based; details: NCI-H1650, 72 h; outline: as §1
[6] = system: PC-9; assay: Antiproliferative activity against human PC9 cells harboring FASN expression and EGFR delE746-A750 mutant assessed as reduction in cell viability after 72 hrs by MTS assay; type: functional, cell-based; details: PC-9, 72 h; outline: as §1
[7] = system: NCI-H1703; assay: Induction of apoptosis in human NCI-H1703 cells expressing FASN assessed as increase in late apoptotic cells at 5 uM after 72 hrs by Annexin-V FITC/PI staining-based flow cytometry; type: functional, cell-based
[8] = system: PC-9; assay: Induction of apoptosis in human PC9 cells harboring FASN expression and EGFR delE746-A750 mutant assessed as increase in late apoptotic cells at 5 uM after 72 hrs by Annexin-V FITC/PI staining-based flow cytometry; type: functional, cell-based
[9] = Kinetic solubility of the compound in universal buffer at pH 7.4 measured at 25 degC after 24 hrs by UV/Visible spectroscopic analysis; type: physicochemical; details: read-out: Kinetic_solubility
[10] = molecular target: Fatty acid synthase (Homo sapiens) (UniProt P49327); assay: (§2) Inhibition of FASN in human PC9 cells harboring FASN expression and EGFR delE746-A750 mutant assessed as disruption of AKT/FASN positive feedback loop by measuring decrease in FASN expression at 5 uM after 48 hrs by Western immunoblot based densitometric assay relative to control; type: cell-based
Chain of Fatty acid synthase (Homo sapiens) (P49327 whole entry, looked up): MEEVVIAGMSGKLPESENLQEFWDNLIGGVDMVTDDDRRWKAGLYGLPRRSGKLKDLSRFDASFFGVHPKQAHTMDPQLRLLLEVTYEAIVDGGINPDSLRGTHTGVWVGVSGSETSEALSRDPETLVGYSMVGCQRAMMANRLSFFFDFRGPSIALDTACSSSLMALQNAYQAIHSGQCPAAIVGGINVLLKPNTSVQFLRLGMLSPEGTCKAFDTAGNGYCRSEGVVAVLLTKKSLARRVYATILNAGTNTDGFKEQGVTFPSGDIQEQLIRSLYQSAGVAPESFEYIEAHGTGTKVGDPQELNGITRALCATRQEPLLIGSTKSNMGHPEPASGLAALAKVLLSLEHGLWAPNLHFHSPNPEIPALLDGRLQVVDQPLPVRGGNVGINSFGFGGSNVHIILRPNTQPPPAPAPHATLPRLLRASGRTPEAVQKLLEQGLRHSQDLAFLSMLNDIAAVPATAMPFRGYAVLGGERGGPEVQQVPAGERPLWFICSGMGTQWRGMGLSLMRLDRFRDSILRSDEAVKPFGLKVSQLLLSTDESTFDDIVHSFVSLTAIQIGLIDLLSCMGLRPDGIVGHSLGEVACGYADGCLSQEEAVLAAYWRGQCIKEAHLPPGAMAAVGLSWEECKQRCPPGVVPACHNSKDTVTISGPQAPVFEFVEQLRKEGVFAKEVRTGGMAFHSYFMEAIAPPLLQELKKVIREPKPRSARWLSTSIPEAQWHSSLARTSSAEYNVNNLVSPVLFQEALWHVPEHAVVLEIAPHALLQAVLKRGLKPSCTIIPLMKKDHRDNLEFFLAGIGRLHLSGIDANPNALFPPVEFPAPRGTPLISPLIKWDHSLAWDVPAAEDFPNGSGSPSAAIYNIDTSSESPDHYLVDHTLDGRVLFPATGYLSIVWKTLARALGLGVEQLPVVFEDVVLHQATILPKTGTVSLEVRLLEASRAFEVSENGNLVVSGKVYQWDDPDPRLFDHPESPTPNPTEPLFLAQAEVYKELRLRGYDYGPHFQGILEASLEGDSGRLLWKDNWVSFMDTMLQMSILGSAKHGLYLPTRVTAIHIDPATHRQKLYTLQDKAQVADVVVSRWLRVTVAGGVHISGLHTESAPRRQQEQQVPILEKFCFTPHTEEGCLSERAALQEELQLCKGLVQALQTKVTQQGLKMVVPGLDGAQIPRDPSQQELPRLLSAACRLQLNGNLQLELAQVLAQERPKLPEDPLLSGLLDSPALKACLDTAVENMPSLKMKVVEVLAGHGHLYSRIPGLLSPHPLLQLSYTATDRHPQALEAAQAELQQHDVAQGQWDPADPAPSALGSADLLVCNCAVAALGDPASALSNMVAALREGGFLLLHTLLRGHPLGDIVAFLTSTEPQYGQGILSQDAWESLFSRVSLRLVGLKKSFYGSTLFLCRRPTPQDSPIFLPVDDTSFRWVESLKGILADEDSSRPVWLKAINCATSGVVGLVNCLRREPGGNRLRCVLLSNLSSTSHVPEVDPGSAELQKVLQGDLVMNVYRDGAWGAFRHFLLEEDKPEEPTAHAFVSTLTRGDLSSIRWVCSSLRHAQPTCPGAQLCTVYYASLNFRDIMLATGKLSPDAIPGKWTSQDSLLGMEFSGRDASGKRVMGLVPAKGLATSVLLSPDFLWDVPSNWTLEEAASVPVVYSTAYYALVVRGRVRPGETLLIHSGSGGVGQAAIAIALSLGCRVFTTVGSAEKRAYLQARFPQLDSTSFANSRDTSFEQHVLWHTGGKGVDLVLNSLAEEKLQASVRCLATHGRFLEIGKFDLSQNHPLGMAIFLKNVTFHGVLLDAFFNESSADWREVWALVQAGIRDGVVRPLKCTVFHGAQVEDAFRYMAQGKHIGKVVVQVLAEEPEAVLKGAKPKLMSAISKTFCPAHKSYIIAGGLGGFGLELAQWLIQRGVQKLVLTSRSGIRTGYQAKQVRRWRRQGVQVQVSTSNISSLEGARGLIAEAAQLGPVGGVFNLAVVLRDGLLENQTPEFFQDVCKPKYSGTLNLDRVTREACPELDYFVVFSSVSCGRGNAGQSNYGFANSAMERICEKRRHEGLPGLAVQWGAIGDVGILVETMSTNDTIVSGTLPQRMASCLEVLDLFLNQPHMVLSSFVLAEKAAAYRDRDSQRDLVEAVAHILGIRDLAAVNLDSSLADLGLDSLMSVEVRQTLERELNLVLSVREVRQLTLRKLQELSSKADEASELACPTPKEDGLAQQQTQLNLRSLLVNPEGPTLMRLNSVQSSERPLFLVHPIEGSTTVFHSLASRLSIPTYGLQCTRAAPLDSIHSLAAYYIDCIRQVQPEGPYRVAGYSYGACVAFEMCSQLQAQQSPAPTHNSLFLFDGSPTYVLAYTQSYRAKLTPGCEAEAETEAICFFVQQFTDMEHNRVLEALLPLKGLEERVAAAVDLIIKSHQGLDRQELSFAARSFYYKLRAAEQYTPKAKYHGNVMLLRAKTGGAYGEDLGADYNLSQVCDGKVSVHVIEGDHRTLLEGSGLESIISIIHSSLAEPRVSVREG
Outline: (§3)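 PC-9 or H1703 cells were seeded at 8 × 10^5 per 100 mm dish and treated for 48 h at 1 or 5 µM (or 5, 50 and 100 µM). RIPA lysates were BCA-quantified and run on 8% SDS-PAGE, then transferred to PVDF. Blots were probed for FASN, AKT, phospho-AKT S473 and GAPDH and detected by ECL. Bands were quantified by densitometry and normalised to vehicle control.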

[11] = molecular target: Fatty acid synthase (Homo sapiens) (UniProt P49327); assay: Inhibition of FASN in human NCI-H1703 cells expressing FASN assessed as disruption of AKT/FASN positive feedback loop by measuring decrease in FASN expression at 1 uM after 48 hrs by Western immunoblot based densitometric assay relative to control; type: cell-based; outline: as §3
[12] = molecular target: Fatty acid synthase (Homo sapiens) (UniProt P49327); assay: Inhibition of FASN in human NCI-H1703 cells expressing FASN assessed as disruption of AKT/FASN positive feedback loop by measuring decrease in FASN expression at 5 uM after 48 hrs by Western immunoblot based densitometric assay relative to control; type: cell-based; outline: as §3
[13] = molecular target: Fatty acid synthase (Homo sapiens) (UniProt P49327); assay: Inhibition of FASN in human PC9 cells harboring FASN expression and EGFR delE746-A750 mutant assessed as disruption of AKT/FASN positive feedback loop by measuring reduction in AKT expression at 1 uM after 48 hrs by Western immunoblot based densitometric assay relative to control; type: cell-based; outline: as §3
[14] = molecular target: Fatty acid synthase (Homo sapiens) (UniProt P49327); assay: Inhibition of FASN in human NCI-H1703 cells expressing FASN assessed as disruption of AKT/FASN positive feedback loop by measuring decrease in AKT expression at 1 uM after 48 hrs by Western immunoblot based densitometric assay relative to control; type: cell-based; outline: as §3
[15] = molecular target: Fatty acid synthase (Homo sapiens) (UniProt P49327); assay: Inhibition of FASN in human PC9 cells harboring FASN expression and EGFR delE746-A750 mutant assessed as disruption of AKT/FASN positive feedback loop by measuring reduction in phosphorylated AKT expression at 1 uM after 48 hrs by Western immunoblot based densitometric assay relative to control; type: cell-based; outline: as §3
[16] = molecular target: Fatty acid synthase (Homo sapiens) (UniProt P49327); assay: Inhibition of FASN in human PC9 cells harboring FASN expression and EGFR delE746-A750 mutant assessed as disruption of AKT/FASN positive feedback loop by measuring reduction in phosphorylated AKT expression at 5 uM after 48 hrs by Western immunoblot based densitometric assay relative to control; type: cell-based; outline: as §3
[17] = molecular target: Fatty acid synthase (Homo sapiens) (UniProt P49327); assay: as §2, with “measuring” for “measuring decrease in”, “at 2” for “at 5”, “hrs in presence of exogenous lipid concentrate” for “hrs”; type: cell-based
Outline: (§4)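 PC-9 (2 µM) or H1703 (1 µM) cells were treated with compound, with or without lipid concentrate (1% v/v per figure legend), for 48 h. Cells were lysed in RIPA buffer and lysates run on SDS-PAGE western blots for FASN, AKT, phospho-AKT S473 and GAPDH. Bands were quantified by densitometry and normalised to untreated control.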

[18] = molecular target: Fatty acid synthase (Homo sapiens) (UniProt P49327); assay: Inhibition of FASN in human NCI-H1703 cells expressing FASN assessed as disruption of AKT/FASN positive feedback loop by measuring decrease in FASN expression at 1 uM after 48 hrs in presence of exogenous lipid concentrate by Western immunoblot based densitometric assay relative to control; type: cell-based; outline: as §4
[19] = system: NCI-H1703; assay: Antiproliferative activity against human NCI-H1703 cells expressing FASN assessed as cell viability at 1 uM after 72 hrs in presence of exogenous lipid concentrate by MTS assay; type: functional, cell-based
Outline: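 Cells were treated as in the MTS viability assay. After 6 h, chemically defined lipid concentrate was added to 2% v/v final. Incubation continued for a further 72 h, then viability was read by MTS at 490 nm. Cells were treated at 2 µM (PC-9) or 1 µM (H1703). Mean ± SD, n = 3, compared with compound alone.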

SMILES	inhibition at 25 µM [1] [%]	IC50 [2] [nM]	IC50 [3] [nM]	Ratio IC50 [4]	IC50 [5] [nM]	IC50 [6] [nM]	Activity [7]	Activity [8]	solubility kinetic at 24 h [9] [µM]	Ratio [10]	Ratio [11]	Ratio [12]	Ratio [13]	Ratio [14]	Ratio [15]	Ratio [16]	Ratio [17]	Ratio [18]	inhibition [19]
O=C(Oc1ccc(/C=C/c2cccc(OC(=O)c3cc(O)c(O)c(O)c3)c2)cc1)c1cc(O)c(O)c(O)c1	> 50	1280	3100	2.2	12700	5000	Active	Active	6 (≈ 3.1 µg/mL)	0.65	0.38 to 0.39	0.08	0.58	0.52	0.53	0.29	0.62	1.64	inactive
O=C(Oc1ccc(/C=C/c2ccc(OC(=O)c3cc(O)c(O)c(O)c3)cc2)cc1)c1cc(O)c(O)c(O)c1	> 50	970	3300	1.5	2500	2300	Active	Active	2.5 (≈ 1.29 µg/mL)	0.49	0.11 to 0.24	0.04	1.04	0.34	0.88	0.2	0.55	0.74	inactive
